Reference: PMC4339263 (Health physics, 2015)
Where “and” joins values, the source holds several entries; their conditions need not be identical. Identical values can stand only once. Like-named read-outs stand apart in the source and are kept apart here.

Assays:
[1] = Competitive binding of ^241Am in human plasma; conditions: for EC50 / EC90 / logistic equation parameter a (slope) / logistic equation parameter b (inflection point) / logistic equation parameter c (asymptote, fraction of bound ^241Am): human plasma, 3 nM ^241Am nitrate, 37°C; for logistic equation parameter a (slope) / logistic equation parameter b (inflection point) / logistic equation parameter c (asymptote, fraction of bound ^241Am): estimate ± 95% conf. interval
Summary of the method: (§1)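 Ligand stocks were in 10 mM sodium phosphate, pH 7.4, and added to plasma at 0.5–750 µM final, with ^241Am nitrate (stock in 1 M HCl). Samples were incubated at 37°C with mild agitation, then protein-bound Am was removed on a 3K ultrafilter (14,000×g, 30 min). Ligand-bound and cationic Am in the filtrate were separated on strong cation-exchange spin columns, and each fraction was gamma-counted (40–80 keV). Bound fraction was fitted against log concentration by logistic Gauss-Newton regression, and EC50 was taken at half of the asymptote.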

[2] = Competitive binding of ^241Am in beagle plasma; conditions: 3 nM ^241Am nitrate, 37°C; for logistic equation parameter a (slope) / logistic equation parameter b (inflection point) / logistic equation parameter c (asymptote, fraction of bound ^241Am): estimate ± 95% conf. interval
Summary of the method: as §1

Ionization = type: physicochemical; conditions: 5 mM ligand in 0.15 M KCl
Summary of the method: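 The free ligand was titrated with acid and then with base. After each addition it was equilibrated for 30 s, and pH was then read on a glass electrode with an Ag/AgCl reference. Ligand integrity was checked afterwards by HPLC with charged aerosol detection. Constants were calculated from three replicates.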

[3] = Competitive binding of ^241Am in rat plasma; conditions: 3 nM ^241Am nitrate, 37°C; for logistic equation parameter a (slope) / logistic equation parameter b (inflection point) / logistic equation parameter c (asymptote, fraction of bound ^241Am): estimate ± 95% conf. interval
Summary of the method: as §1

[4] = Solvent extraction study of the Am; type: binding; conditions: for calculated formation constant (log K) of the ^241Am-ligand complex: calculated from lg β^cond and pKa values; for conditional stability constant (lg β^cond) of the ^241Am complex: pH 1.3, I = 0.1 M NaCl, 25°C, 0.1 M HDEHP in dodecane
Summary of the method: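 Tracer ^241Am (16.7 MBq L-1) was partitioned between the organic and aqueous phases, with ligand at 0.05–100 µM in the aqueous phase. Samples were vortexed, shaken for 60 min, and centrifuged (10,000×g, 10 min). Both phases were gamma-counted (40–80 keV window), in triplicate. D0 came from a ligand-free aqueous phase. lg β^cond was obtained from a linear fit of […] against ligand concentration, and formation constants were then derived using the pKa values.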

[5] = Pharmacokinetics of C2E2 in beagle dogs; type: in vivo
Summary of the method: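 Dogs were 8–10 months old and weighed 10.1–12.0 kg. They were fasted overnight and dosed by gavage (12.05 mg mL-1 solution), with food returned about 2 h later. Jugular blood was drawn pre-dose and at 0.5–24 h into fluoride/oxalate tubes. Plasma was acidified with 20% formic acid and stored at –80 °C. Analysis was by LC/MS/MS with ^13C internal standards; the acid metabolite was measured as its Fe(III) complex in negative-ion mode. Data were fitted to a two-compartment model.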

[6] = type: in vivo, beagle; conditions: beagles, 100 mg kg^−1 oral C2E2
[7] = ref Martell, 1982; cited from earlier work
[8] = oral; ref Volf, 1984; cited from earlier work
[9] = reported for DTPA; cited from earlier work
[10] = cited from earlier work; for stability constant (log K) of the americium complex: ref Ansoborlo et al., 2007
[11] = 100 mg kg^−1 oral, two-compartment model

## CCOC(=O)CN(CCN(CCN(CC(=O)O)CC(=O)O)CC(=O)O)CC(=O)O [C2E1, monoethyl ester of DTPA]
[1]
  EC50: 5.26 µM
  EC90: 19 µM
  logistic equation parameter a (slope): 0.16 ± 0.03
  logistic equation parameter b (inflection point): 5.26 ± 0.74
  logistic equation parameter c (asymptote, fraction of bound ^241Am): 55.22 ± 1.06
[2]
  EC50: 2.02 µM
  EC90: 5.87 µM
  logistic equation parameter a (slope): 0.57 ± 0.13
  logistic equation parameter b (inflection point): 2.02 ± 0.38
  logistic equation parameter c (asymptote, fraction of bound ^241Am): 61.69 ± 1.4
Ionization
  pKa1: 9.63 ± 0.03
  pKa2: 6.35 ± 0.38
  pKa3: 2.99 ± 0.05
  pKa4: 1.72 ± 1.5
  pKa5: 1.18 ± 0.45
  pKa6: < 1.5
  pKa7: < 1.5
[3]
  EC50: 25.5 µM
  EC90: 60.1 µM
  logistic equation parameter a (slope): 0.06 ± 0.01
  logistic equation parameter b (inflection point): 25.50 ± 3.36
  logistic equation parameter c (asymptote, fraction of bound ^241Am): 45.74 ± 1.51
[4]
  calculated formation constant (log K) of the ^241Am-ligand complex: 21.7 ± 0.5
  conditional stability constant (lg β^cond) of the ^241Am complex: 2.46

## CCOC(=O)CN(CCN(CCN(CC(=O)O)CC(=O)OCC)CC(=O)O)CC(=O)O [C2E2, DTPA diethyl ester]
[5]; 100 mg kg^−1 oral
  fraction of the absorbed dose metabolized to C2E1 or DTPA: ~ 2%
[5]; 100 mg kg^−1 oral, two males and two females
  difference between AUC0–24 of males and females: no significant difference
[5]; [11]
  elimination half-life from the first compartment: 0.69 h
  elimination half-life from the second compartment: 6.66 h
[5]; single 100 mg kg^−1 oral gavage
  time to peak plasma concentration after administration: 1 h
[1]
  EC50: 8.87 µM
  EC90: 18.4 µM
  logistic equation parameter a (slope): 0.23 ± 0.04
  logistic equation parameter b (inflection point): 8.87 ± 0.80
  logistic equation parameter c (asymptote, fraction of bound ^241Am): 60.29 ± 1.25
[1]; human vs dog plasma
  difference between concentration required for chelation in humans and dogs: less than 2 fold
[1]; human vs rat plasma
  difference between concentration required for chelation in humans and rats: greater than 5 fold
[2]
  EC50: 4.91 µM
  EC90: 10.8 µM
  logistic equation parameter a (slope): 0.37 ± 0.02
  logistic equation parameter b (inflection point): 4.91 ± 0.18
  logistic equation parameter c (asymptote, fraction of bound ^241Am): 64.79 ± 0.50
Ionization
  pKa1: 9.40 ± 0.02
  pKa2: 4.68 ± 0.02
  pKa3: 3.52 ± 0.03
  pKa4: 1.87 ± 0.05
  pKa5: 1.76 ± 0.05
  pKa6: 1.45 ± 0.09
[6]
  time plasma concentration is above the 50% maximal binding threshold: 4.7 h
[3]
  EC50: 46.2 µM
  EC90: 101 µM
  logistic equation parameter a (slope): 0.04 ± 0.00
  logistic equation parameter b (inflection point): 46.17 ± 3.43
  logistic equation parameter c (asymptote, fraction of bound ^241Am): 54.62 ± 1.58
[4]
  stability of the ^241Am complex lower than that of the DTPA-^241Am complex: 6 log units
  calculated formation constant (log K) of the ^241Am-ligand complex: 19.6 and 19.6 ± 0.2
  conditional stability constant (lg β^cond) of the ^241Am complex: 1.36
[4]; compared with the americium-transferrin complex
  strength of americium binding relative to the strongest ligand in the plasma: nine orders of magnitude higher

## O=C(O)CN(CCN(CC(=O)O)CC(=O)O)CCN(CC(=O)O)CC(=O)O [DTPA, Diethylenetriaminepentaacetic acid, reference compound]
[7]
  stability constant (log K) with iron: 28.0
[8]
  bioavailability: ~ 3%
[1]
  EC50: 2.82 µM
  EC90: 5.05 µM
  logistic equation parameter a (slope): 0.98 ± 0.13
  logistic equation parameter b (inflection point): 2.82 ± 0.30
  logistic equation parameter c (asymptote, fraction of bound ^241Am): 55.88 ± 1.40
[2]
  EC50: 1.08 µM
  EC90: 2.25 µM
  logistic equation parameter a (slope): 1.87 ± 0.69
  logistic equation parameter b (inflection point): 1.08 ± 0.18
  logistic equation parameter c (asymptote, fraction of bound ^241Am): 54.75 ± 2.16
[9]
  pKa1: 10.51 ± 0.01
  pKa2: 8.54 ± 0.02
  pKa3: 4.31 ± 0.02
  pKa4: 2.55 ± 0.05
  pKa5: 1.80 ± 0.05
  pKa6: 1.60 ± 0.15
  pKa7: 1.45 ± 0.15
[3]
  EC50: 5.36 µM
  EC90: 12.4 µM
  logistic equation parameter a (slope): 0.31 ± 0.03
  logistic equation parameter b (inflection point): 5.36 ± 0.43
  logistic equation parameter c (asymptote, fraction of bound ^241Am): 35.69 ± 0.85
[4]
  calculated formation constant (log K) of the ^241Am-ligand complex: 25.4 ± 0.3
  conditional stability constant (lg β^cond) of the ^241Am complex: 2.70

## O=C(O)CC(O)(CC(=O)O)C(=O)O [citrate]
[10]
  stability constant (log K) of the americium complex: 8.6

## O=[N+]([O-])O [nitrate]
[10]; ref Silva and OECD Nuclear Energy Agency., 1995
  affinity for americium (log K): 1.3

## transferrin: plasma protein that binds about 30% of the total ^241Am
[10]
  stability constant (log K) of the americium complex: 10.4
